Experimental data published in ChEMBL document CHEMBL1140873, “Interaction between double helix DNA fragments and a new topopyrone acting as human topoisomerase I poison” (Bioorg Med Chem, 2009).
Activity calls are given as the source filed them. The calls are words filed in the database; no cut-off is given here.

How the values were obtained:
[1] = Binding affinity to oligonucleotide d(CGTACG)2 at [drug]/[DNA] ratio of 4 by NMR DOSY experiment
In short: (§1)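 DOSY at 25 °C on the complex in D2O, 0.1 M NaCl, 10 mM phosphate, pH 6.7, with drug at 5.4 mM. Gradient pulse 1.5 ms, 64 increments. Molecular mass was read from a calibration curve of diffusion standards from glucose up to trypsin (Mr 180–23,500).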

[2] = Binding affinity to oligonucleotide d(CGTACG)2 at [drug]/[DNA] ratio of 3 by NMR DOSY experiment; in short: as §1
[3] = Binding affinity to oligonucleotide d(CGTACG)2 by single diffusion coefficient experiment; in short: as §1
[4] = Binding affinity to oligonucleotide d(CGTACG)2 at [drug]/[DNA] ratio of 4 by NMR spectroscopy
In short: (§2)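 1H NMR titration at 600 MHz. A drug stock (23.4 mM) was added in increasing amounts to oligonucleotide up to R = [2]/[DNA] = 4.0. An inverse titration added DNA to 0.2 mM drug. Conditions were D2O, 10 mM phosphate, 0.1 M NaCl, pH 6.7, 25 °C. Shifts were referenced to external DSS.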

[5] = Binding affinity to oligonucleotide d(CGTACG)2 at [drug]/[DNA] ratio of 2 by NOESY experiment
In short: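 Phase-sensitive NOESY (TPPI) run at 25 °C in D2O and 15 °C in H2O/D2O 90:10. Sample was complex at R = 2 in 10 mM phosphate pH 6.7 with 100 mM NaCl. Mixing time 300 ms, 2K x 512 FIDs, 1.5 s recycle delay, 80 scans. Ligand–DNA NOEs were treated as transferred NOEs.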

[6] = Binding affinity to oligonucleotide d(ATGCGCAT)2 by UV-visible spectroscopy
In short: (§3)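 Apparent DNA–drug binding constants measured by UV titration at 25 °C, read at λmax 376 nm. A 5.0 x 10^-? M aqueous drug stock was added in increasing amounts to a 1.0 x 10^-5 M oligonucleotide solution.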

[7] = Binding affinity to oligonucleotide d(CGTATACG)2 by UV-visible spectroscopy; in short: as §3
[8] = Binding affinity to oligonucleotide d(CGTACG)2 assessed as intercalation by single diffusion coefficient experiment; in short: as §1
[9] = Binding affinity to oligonucleotide d(CGTACG)2 by UV-visible spectroscopy; in short: as §3
[10] = Binding affinity to oligonucleotide d(CGTACG)2 at [drug]/[DNA] ratio of 1 by NMR spectroscopy; in short: as §2

## Cc1cc(=O)c2ccc3c(c2o1)C(=O)c1c(OCCN(C)C)cccc1C3=O
[1]
  Activity: Active
[2]
  Activity: Active
[3]
  Activity: Active
[4]
  Activity: Active
[5]
  Activity: Active
[6]
  K: 6 ×10³ /M
[7]
  K: 1 ×10³ /M
[8]
  Activity: Active
[9]
  K: 4 ×10³ /M
[10]
  Activity: Active
